Measurements from ChEMBL document CHEMBL1122774, “Tri- and tetrapeptide analogues of kinins as potential renal vasodilators” (J Med Chem, 1984).
Square brackets hold non-standard residues; d marks the D form. Peptide text beside a SMILES is read from it. * marks the point of attachment. ξ: configuration not given here. Butanoyl(4-(4-HOPh)) = O=C(CCCc1ccc(O)cc1)*; ξαMeF = CC(N)(Cc1ccccc1)C(=O)O; Bz = O=C(c1ccccc1)*

Columns and labels:
[1] = test system: Canis familiaris; experiment: In vivo percent change in canine renal vascular resistance (RVR) at 3 ug/Kg/min.; assay type: functional, Canis lupus familiaris
Outline: (§1)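 Primary screen in anesthetized dogs (7-17 kg). Drug infused separately at 3, 30 and 300 µg/(kg min), each infusion lasting 5 min, at about 15-min intervals. Read-outs are renal blood flow, mean arterial blood pressure, heart rate, and RVR (MABP / mean RBF), as percent change. Significance thresholds are defined per number of dogs; n = 1-3 dogs.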

[2] = test system: Canis familiaris; experiment: In vivo percent change in canine heart rate at 300 ug/Kg/min.; assay type: functional, Canis lupus familiaris; outline: as §1
[3] = test system: Canis familiaris; experiment: In vivo percent change in canine renal blood flow (RBF) at 3 ug/Kg/min.; assay type: functional, Canis lupus familiaris, Kidney; outline: as §1
[4] = test system: Canis familiaris; experiment: In vivo percent change in canine mean arterial blood pressure (MABP) at 30 ug/Kg/min.; assay type: functional, Canis lupus familiaris; outline: as §1
[5] = test system: Canis familiaris; experiment: Renal vasodilator activity in anesthetized dogs and percent change in mean arterial blood pressure (MABP) was determined at 3 ug/Kg/min; assay type: functional, Canis lupus familiaris; outline: as §1
[6] = test system: Canis familiaris; experiment: In vivo percent change in renal blood flow at 30 ug/Kg/min.; assay type: functional, Canis lupus familiaris, Kidney; outline: as §1
[7] = test system: Canis familiaris; experiment: In vivo percent change in canine renal vascular resistance (RVR) at 300 ug/Kg/min.; assay type: functional, Canis lupus familiaris; outline: as §1
[8] = test system: Canis familiaris; experiment: In vivo percent change in canine heart rate at 30 ug/Kg/min.; assay type: functional, Canis lupus familiaris; outline: as §1
[9] = test system: Canis familiaris; experiment: In vivo percent change in canine heart rate at 3 ug/Kg/min.; assay type: functional, Canis lupus familiaris; outline: as §1
[10] = test system: Canis familiaris; experiment: In vivo percent change in canine renal blood flow (RBF) at 300 ug/Kg/min.; assay type: functional, Canis lupus familiaris, Kidney; outline: as §1
[11] = test system: Canis familiaris; experiment: In vivo percent change in canine renal vascular resistance (RVR) at 30 ug/Kg/min.; assay type: functional, Canis lupus familiaris; outline: as §1
[12] = test system: Canis familiaris; experiment: In vivo percent change in canine mean arterial blood pressure (MABP) at 300 ug/Kg/min.; assay type: functional, Canis lupus familiaris; outline: as §1
[13] = Average max percent decrease in RVR (renal vascular resistance) was determined.
Outline: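 Secondary protocol in anesthetized dogs. Drug given as iv infusion at progressively increasing rates, each dose level for 5 min. The maximum effect is taken as the largest percent decrease in renal vascular resistance (RVR) reached with the compound. RVR is calculated as mean arterial blood pressure / mean renal blood flow.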

[14] = test system: Canis familiaris; experiment: Renal vasodilator activity in anesthetized dogs and percent change in renal vascular resistance (RVR) was determined at 3 ug/kg min; assay type: functional, Canis lupus familiaris; outline: as §1
[15] = Ratio of ED30 of iliac vascular resistant (IVR) to the ED15 of RVR (renal vascular resistance); assay type: functional
Outline: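 Anesthetized dogs in the secondary cumulative-infusion protocol, each dose level 5 min. Selectivity ratio is the dose giving a 30% change in iliac vascular resistance divided by the RVR ED15, the cumulative dose decreasing renal vascular resistance by 15%.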

[16] = test system: Canis familiaris; experiment: Renal vasodilator activity in anesthetized dogs and percent change in renal blood flow (RBF) was determined at 3 ug/kg min; assay type: functional, Canis lupus familiaris, Kidney; outline: as §1
[17] = test system: Canis familiaris; experiment: Renal vasodilator activity in anesthetized dogs and percent change in mean arterial blood pressure (MABP) was determined at 300 ug/kg min; assay type: functional, Canis lupus familiaris; outline: as §1
[18] = test system: Canis familiaris; experiment: Compound was evaluated for renal vasodilator activity and represented as ED15 (intravenous administration); assay type: functional; settings: Canis lupus familiaris
Outline: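 Secondary protocol in anesthetized dogs with iv infusion at progressively increasing rates, each level infused 5 min. Potency is the cumulative dose (µg/kg) that lowered renal vascular resistance (MABP / mean RBF) by 15%. Minimum change needed for significance (p = 0.95) is 16% for RVR.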

[19] = test system: Canis familiaris; experiment: Renal vasodilator activity in anesthetized dogs and percent change in heart rate (HR) was determined at 300 ug/kg min; assay type: functional, Canis lupus familiaris; outline: as §1
[20] = test system: Canis familiaris; experiment: Renal vasodilator activity in anesthetized dogs and percent change in mean arterial blood pressure (MABP) was determined at 30 ug/kg min; assay type: functional, Canis lupus familiaris; outline: as §1
[21] = test system: Canis familiaris; experiment: Renal vasodilator activity in anesthetized dogs and percent change in renal blood flow (RBF) was determined at 30 ug/kg min; assay type: functional, Canis lupus familiaris, Kidney; outline: as §1
[22] = test system: Canis familiaris; experiment: Renal vasodilator activity in anesthetized dogs and percent change in heart rate (HR) was determined at 30 ug/kg min; assay type: functional, Canis lupus familiaris; outline: as §1
[23] = test system: Canis familiaris; experiment: Renal vasodilator activity in anesthetized dogs and percent change in renal blood flow (RBF) was determined at 300 ug/kg min; assay type: functional, Canis lupus familiaris, Kidney; outline: as §1
[24] = Ratio of ED20 of MABP (mean arterial blood pressure) to the ED15 of RVR ( renal vascular resistance).; assay type: functional
Outline: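 Anesthetized dogs in the secondary cumulative-infusion protocol, each dose level 5 min. Selectivity ratio is the dose giving a 20% change in mean arterial blood pressure divided by the cumulative dose lowering renal vascular resistance 15% (RVR ED15).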

[25] = test system: Canis familiaris; experiment: Renal vasodilator activity in anesthetized dogs and percent change in renal vascular resistance (RVR) was determined at 30 ug/kg min; assay type: functional, Canis lupus familiaris; outline: as §1
[26] = test system: Canis familiaris; experiment: Renal vasodilator activity in anesthetized dogs and percent change in mean arterial blood pressure (MABP) was determined at 3 ug/kg min; assay type: functional, Canis lupus familiaris; outline: as §1
[27] = test system: Canis familiaris; experiment: Renal vasodilator activity in anesthetized dogs and percent change in heart rate (HR) was determined at 3 ug/kg min; assay type: functional, Canis lupus familiaris; outline: as §1
[28] = test system: Canis familiaris; experiment: Renal vasodilator activity in anesthetized dogs and percent change in renal vascular resistance (RVR) was determined at 300 ug/kg min; assay type: functional, Canis lupus familiaris; outline: as §1
[29] = test system: Canis familiaris; experiment: Renal vasodilator activity in anesthetized dogs and percent change in heart rate (HR) was determined at 300 ug/Kg/min; assay type: functional, Canis lupus familiaris; outline: as §1
[30] = test system: Canis familiaris; experiment: In vivo percent change in canine mean arterial blood pressure (MABP) at 3 ug/Kg/min.; assay type: functional, Canis lupus familiaris; outline: as §1
[31] = test system: Canis familiaris; experiment: In vivo percent change in canine renal blood flow (RBF) at 30 ug/Kg/min.; assay type: functional, Canis lupus familiaris, Kidney; outline: as §1
[32] = test system: Canis familiaris; experiment: Renal vasodilator activity in anesthetized dogs and percent change in renal vascular resistance (RVR) was determined at 30 ug/Kg/min; assay type: functional, Canis lupus familiaris; outline: as §1

| Compound | Change [1] [%] | Change [2] [%] | Change [3] [%] | Change [4] [%] | Change [6] [%] | Change [7] [%] | Change [8] [%] | Change [9] [%] | Change [10] [%] | Change [11] [%] | Change [12] [%] | Change [30] [%] | also measured |
| --- | --- | --- | --- | --- | --- | --- | --- | --- | --- | --- | --- | --- | --- |
| COc1ccc(CC(C)(NC(=O)[C@@H]2CCCN2C(=O)CCCc2ccccc2)C(=O)N[C@@H](CCCN=C(N)N)C(=O)O)cc1OC (some centres not stated) | -8.5 | 2.5 | 7.5 | -1 | 8.5 | -7 | 1 | 4.5 | 5 | -8.5 | -2 | – | Change [5]: -2% |
| H-FSPFR-OH [listing 1 of 2 here] | – | – | – | – | – | – | – | – | – | – | – | – | Decrease [13]: 21% |
| H-FSPFR-OH [listing 2 of 2 here] | – | – | – | – | – | – | – | – | – | – | – | – | Change [14]: -3.8%; Ratio [15]: > 1160; Change [16]: 3%; Change [17]: -5.7%; ED15 [18]: 5.2 µg/kg; Change [19]: 4.8%; Change [20]: 0.5%; Change [21]: 6.5%; Change [22]: 0%; Change [23]: 26.2%; Ratio [24]: >1158; Change [25]: -5.1%; Change [26]: -1.2%; Change [27]: 0.8%; Change [28]: -24.8% |
| CC(Cc1ccccc1)(NC(=O)[C@@H]1CCCN1C(=O)c1ccccc1)C(=O)N[C@@H](CCCN=C(N)N)C(=O)O (some centres not stated) (Bz-Pro-[ξαMeF]-Arg-OH) | -5 | – | 4 | 1 | 3 | 0 | 3 | -6 | -3 | -2 | -4 | -1 | Change [29]: 6% |
| O=C(NCC(=O)N1CCC[C@H]1C(=O)O)[C@H](Cc1ccccc1)NC(=O)[C@@H]1CCCN1C(=O)CCCc1ccc(O)cc1 ({Butanoyl(4-(4-HOPh))}-PFGP-OH) | -4.5 | 1.5 | 2.5 | -1 | – | -8.5 | -1.5 | -2.5 | 7 | – | -1.5 | -2 | Change [31]: -43%; Change [32]: 74.5% |
| Cl.NCCCNC(=O)[C@H](Cc1ccccc1)NC(=O)[C@@H]1CCCN1C(=O)CCCc1ccccc1 | 0 | -5.3 | 0 | 0 | – | -8.9 | 0 | 0 | 6.5 | – | -2.7 | 0 | Change [31]: 5%; Change [32]: -3.8% |
| H-RPPGFSPFR-OH [BRADYKININ] | – | – | – | – | – | – | – | – | – | – | – | – | Decrease [13]: 67% |
| CC(Cc1ccccc1)(NC(=O)[C@@H]1CCCN1C(=O)c1ccccc1)C(=O)N1CCC[C@H]1C(=O)O (some centres not stated) (Bz-Pro-[ξαMeF]-Pro-OH) | -4 | 0 | 4 | -5 | 0 | -4 | -6 | 3 | 0 | -5 | -4 | 0 | – |
